Legend:
Salmonella typhimurium [1] = test: Antimutagenic activity in Salmonella Typhimurium TA100 assessed as protection against benzo[a]pyrene-induced mutation at 2 ug/plate after 2 days by modified Ames test; format: functional, Salmonella enterica subsp. enterica serovar Typhimurium
Procedure, shortened: (§1)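 S. typhimurium TA100 grown 15 h at 37 °C in Oxoid Nutrient Broth No. 2 with shaking to about (1-2) × 10^8 cells/mL. Culture in histidine/biotin-supplemented top agar with 5 μg benzo(a)pyrene plus 50 μL S9 and test compound. Plated on Vogel-Bonner E medium, 37 °C for 2 days. His+ revertants scored on 3 plates, averaged, and % protection taken relative to mutagen minus spontaneous revertants.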

Salmonella typhimurium [2] = test: Antimutagenic activity in Salmonella Typhimurium TA102 assessed as protection against hydrogen peroxide-induced mutation at 1 ug/plate after 2 days by modified Ames test; format: functional, Salmonella enterica subsp. enterica serovar Typhimurium
Procedure, shortened: as §1, with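 “typhimurium TA102” for “typhimurium TA100”, “with 100” for “with 5”, “μg hydrogen peroxide” for “μg benzo(a)pyrene plus 50 μL S9”, “to mutagen-induced revertants” for “to mutagen”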

Salmonella typhimurium [3] = test: Antimutagenic activity in Salmonella Typhimurium TA100 assessed as protection against benzo[a]pyrene-induced mutation at 4 ug/plate after 2 days by modified Ames test; format: functional, Salmonella enterica subsp. enterica serovar Typhimurium; procedure, shortened: as §1
Salmonella typhimurium [4] = test: Antimutagenic activity in Salmonella Typhimurium TA102 assessed as protection against hydrogen peroxide-induced mutation at 4 ug/plate after 2 days by modified Ames test; format: functional, Salmonella enterica subsp. enterica serovar Typhimurium; conditions: at 4 µg/plate
Salmonella typhimurium [5] = test: Antimutagenic activity in Salmonella Typhimurium TA102 assessed as protection against hydrogen peroxide-induced mutation at 2 ug/plate after 2 days by modified Ames test; format: functional, Salmonella enterica subsp. enterica serovar Typhimurium
Procedure, shortened: as §1, with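 “typhimurium TA102” for “typhimurium TA100”, “with 100” for “with 5”, “μg hydrogen peroxide” for “μg benzo(a)pyrene plus 50 μL S9”, “to mutagen-induced revertants” for “to mutagen”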

Salmonella typhimurium [6] = test: Antimutagenic activity in Salmonella Typhimurium TA100 assessed as protection against benzo[a]pyrene-induced mutation at 8 ug/plate after 2 days by modified Ames test; format: functional, Salmonella enterica subsp. enterica serovar Typhimurium; conditions: at 8 µg/plate
Salmonella typhimurium [7] = test: Antimutagenic activity in Salmonella Typhimurium TA100 assessed as protection against benzo[a]pyrene-induced mutation at 16 ug/plate after 2 days by modified Ames test; format: functional, Salmonella enterica subsp. enterica serovar Typhimurium; conditions: at 16 µg/plate
Salmonella typhimurium [8] = test: Antimutagenic activity in Salmonella Typhimurium TA102 assessed as protection against hydrogen peroxide-induced mutation at 8 ug/plate after 2 days by modified Ames test; format: functional, Salmonella enterica subsp. enterica serovar Typhimurium; conditions: at 8 µg/plate
Salmonella typhimurium [9] = test: Antimutagenic activity in Salmonella Typhimurium TA100 assessed as protection against benzo[a]pyrene-induced mutation at 32 ug/plate after 2 days by modified Ames test; format: functional, Salmonella enterica subsp. enterica serovar Typhimurium; conditions: at 32 µg/plate
[10] = Cytotoxicity against Salmonella Typhimurium TA100 assessed as maximum non-toxic concentrations after 15 hrs by ELISA; conditions: salmonella enterica subsp. enterica serovar typhimurium, Salmonella Typhimurium TA100 bacteria

Compound | Activity (Salmonella typhimurium [1]) [%] | Activity (Salmonella typhimurium [2]) [%] | Activity (Salmonella typhimurium [3]) [%] | Activity (Salmonella typhimurium [4]) [%] | Activity (Salmonella typhimurium [5]) [%] | Activity (Salmonella typhimurium [6]) [%] | Activity (Salmonella typhimurium [7]) [%] | Activity (Salmonella typhimurium [8]) [%] | Activity (Salmonella typhimurium [9]) [%] | MNTC at 15 h [10] [µg/mL]
COc1ccc2ccc(=O)oc2c1 [HERNIARIN] | 21 | 0 | 28 | 11 | 10 | 36 |  |  |  | 
CC1(C)C=Cc2c(ccc3ccc(=O)oc23)O1 [SESALIN] |  |  | 1 | 8 | 0 | 8 | 20 | 22 |  | 
CC(C)=CCOc1ccc2ccc(=O)oc2c1 [7-PRENYLOXYCOUMARIN] | 19 | 9 | 29 | 17 | 14 | 36 |  |  |  | 
O=c1ccc2ccc(O)cc2o1 [UMBELLIFERONE] |  |  | 10 | 13 | 7 | 22 | 39 | 28 |  | 
CC1=CC[C@@H](O)C(C)(C)[C@H]1CC/C(C)=C/COc1ccc2ccc(=O)oc2c1 |  |  |  |  |  |  |  |  | 45 | 
O=c1ccc2ccc(OCC3CCCCC3)cc2o1 [UMBELLIFERONECYCLOHEXYLMETHYL ETHER] |  |  | 33 | 5 | 0 | 44 | 54 | 39 |  | 16
C#CC(C)(C)Oc1ccc2ccc(=O)oc2c1 | 10 | 0 | 15 | 11 | 0 | 25 |  |  |  | 

— ChEMBL document CHEMBL1144121, “Umbelliferone analogues and their potential to inhibit Benzo(a)pyrene- and hydrogen peroxide-induced mutations” (J Nat Prod, 1999)
